Assay results of several laboratories.
Compare with care: the assays were run in different laboratories.
Target: MAP kinase-activated protein kinase 3 (MAPKAPK3, Homo sapiens, UniProt Q16644)

For `CC(C)(C)c1nc2c(s1)c1nc(N)ncc1c1ccc(NS(=O)(=O)c3c(F)cccc3F)c(F)c12`, the remaining activity was 93% (enzyme activity, inhibitor, radiometric; 1 µM).
`CC(C)(O)[C@H]1CC[C@H](Nc2ccc3ncc(-c4cccc(C(F)(F)F)c4)n3n2)CC1` gave a remaining activity of 103% (enzyme activity, inhibitor; 1 µM).
For `CCN(CC)CCNC(=O)c1c(C)[nH]c(/C=C2\C(=O)Nc3ccc(F)cc32)c1C`, the inhibition was -10% (enzyme activity, inhibitor; 0.3 µM).
The remaining signal of `O=C1NC(=O)c2cc(Nc3ccc(F)cc3)c(Nc3ccc(F)cc3)cc21` is reported as 95.9% (cell-free assay; 0.5 µM).
For `CNC(=O)c1cc(Oc2ccc(NC(=O)Nc3ccc(Cl)c(C(F)(F)F)c3)cc2)ccn1`, the inhibition was -5% (enzyme activity, inhibitor; 10 µM).
The remaining activity of `COc1cc(Nc2cnc(C#N)c(O[C@H](C)CN(C)C)n2)ncc1-c1cnn(C)c1` is reported as 80% (enzyme activity, inhibitor, radiometric; 10 µM).
`CCCCNc1ncc2c(-c3ccc(F)cc3)nn(C[C@H]3CC[C@H](N)CC3)c2n1` has an inhibition of 6.1% (target engagement in cells, inhibitor, chemoproteomics; 20 mM).
The remaining signal of `O=C1Nc2ccc(Cl)cc2C1=Cc1cc(Cl)c(O)c(Cl)c1` is reported as 88.4% (cell-free assay; 0.5 µM).
`COc1cc2ncnc(Nc3ccc(Oc4ccccc4)cc3C)c2cc1OC` gave an inhibition of 0% (enzyme activity, inhibitor; 1 µM).
For `Cc1ccc(Nc2nccc(N(C)c3ccc4c(C)n(C)nc4c3)n2)cc1S(N)(=O)=O`, the inhibition was -3% (enzyme activity, inhibitor; 10 µM).
For `O=C(Nc1cnn(-c2csc(C(=O)NC3COC3)c2)c1)Nc1c(F)cccc1Cl`, the remaining activity was 95.6% (enzyme activity, inhibitor; 5 µM).
The remaining activity of `FC(F)c1nc2ccccc2n1-c1nc(N2CCOCC2)nc(N2CCOCC2)n1` is reported as 97% (enzyme activity, inhibitor; 10 µM).
With `Cc1cnc(NC2CCOCC2)nc1-n1cnc(C(=O)NC(CN)c2cc(F)cc(Cl)c2)c1` (stereo not shown) the remaining activity was 110% (enzyme activity, inhibitor, radiometric; 1 µM).
For `FC(F)(F)Oc1cccc(-c2cnc3ccc(-c4ccncc4)nn23)c1`, the activity vs control was 97% (enzyme activity, inhibitor, radiometric; 5 µM).
`CNc1cccc2cc(C(=O)Nc3ccc(C(=O)O)cc3)c(=O)[nH]c12` has an inhibition of -3.2% (enzyme activity, inhibitor; 10 µM).
For `CCN(CC)c1ccc(C2=NNC(=O)CC2C)cc1[N+](=O)[O-]` (stereo not shown), the remaining activity was 100% (enzyme activity, inhibitor; 10 µM).
With `CCCS(=O)(=O)Nc1ccc(F)c(C(=O)c2c[nH]c3ncc(-c4ccc(Cl)cc4)cc23)c1F` the inhibition was < 10% (enzyme activity, inhibitor; 1 µM).
For `Cc1cc(NC(=O)c2cccc3cc(-c4cccc5[nH]nc(N)c45)ccc23)ccc1F`, the activity vs control was 96% (enzyme activity, inhibitor; 0.1 µM).
For `Cn1c(=O)n(-c2ccc(C(C)(C)C#N)cc2)c2c3cc(-c4cnc5ccccc5c4)ccc3ncc21`, the remaining activity was 110% (enzyme activity, inhibitor; 10 µM).
